Reference: ChEMBL document CHEMBL1148762, “Lysosome and HER3 (ErbB3) selective anticancer agent kahalalide F: semisynthetic modifications and antifungal lead-exploration studies” (J Med Chem, 2007)
In brackets after ≈: the same amount, converted by molar mass. Activity calls are given as the source filed them. No cut-off for these calls is given here.

Assays:
Fusarium proliferatum [1] = assay: Antimicrobial activity against Fusarium proliferatum at 0.3 uM after 72 hrs by microtiter assay; assay type: functional
How it was run: (§1)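 96-well microdilution broth assay with conidia (3 × 10^5 conidia/mL, harvested from 7-day PDA cultures and filtered) against F. oxysporum, F. proliferatum and F. solani at 0.3, 3 and 30 µM. Plates were held at 24 ± 1 °C under a 12 h photoperiod. Growth was read at 620 nm at 24, 48 and 72 h and reported as percent inhibition from mean absorbance with standard error.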

Fusarium proliferatum [2] = assay: Antimicrobial activity against Fusarium proliferatum at 3 uM after 48 hrs by microtiter assay; assay type: functional; how it was run: as §1
Fusarium proliferatum [3] = assay: Antimicrobial activity against Fusarium proliferatum at 3 uM after 72 hrs by microtiter assay; assay type: functional; how it was run: as §1
Aspergillus fumigatus = assay: Antimicrobial activity against Aspergillus fumigatus ATCC 90906; assay type: functional, organism-based
Cryptococcus neoformans = assay: Antimicrobial activity against Cryptococcus neoformans ATCC 90113; assay type: functional, organism-based
Fusarium proliferatum [4] = assay: Antimicrobial activity against Fusarium proliferatum at 0.3 uM after 48 hrs by microtiter assay; assay type: functional; how it was run: as §1
Candida albicans = assay: Antimicrobial activity against Candida albicans ATCC 90028; assay type: functional, organism-based
[5] = system: Mycobacterium intracellulare; assay: Antimicrobial activity against Mycobacterium intracellular ATCC 23068; assay type: functional, organism-based
[6] = system: Mycobacterium tuberculosis; assay: Antibacterial activity against Mycobacterium tuberculosis H37Rv at 16 ug/mL by micro plate alamar blue assay; assay type: functional
How it was run: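 M. tuberculosis H37Rv ATCC 27294 grown in BACTEC 12B medium; microplate Alamar blue assay (MABA). Primary screen at a single concentration of 16 µg/mL, read as percent inhibition.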

[7] = system: Mycobacterium tuberculosis; assay: Antibacterial activity against Mycobacterium tuberculosis H37Rv by micro plate alamar blue assay; assay type: functional
Fusarium oxysporum [8] = assay: Antimicrobial activity against Fusarium oxysporum at 0.3 uM after 48 hrs by microtiter assay; assay type: functional; how it was run: as §1
Fusarium oxysporum [9] = assay: Antimicrobial activity against Fusarium oxysporum at 0.3 uM after 72 hrs by microtiter assay; assay type: functional; how it was run: as §1
Fusarium solani [10] = assay: Antimicrobial activity against Fusarium solani at 0.3 uM after 48 hrs by microtiter assay; assay type: functional; how it was run: as §1
Fusarium solani [11] = assay: Antimicrobial activity against Fusarium solani at 0.3 uM after 72 hrs by microtiter assay; assay type: functional; how it was run: as §1
Fusarium oxysporum [12] = assay: Antimicrobial activity against Fusarium oxysporum at 3 uM after 48 hrs by microtiter assay; assay type: functional; how it was run: as §1
Fusarium oxysporum [13] = assay: Antimicrobial activity against Fusarium oxysporum at 3 uM after 72 hrs by microtiter assay; assay type: functional; how it was run: as §1
Fusarium solani [14] = assay: Antimicrobial activity against Fusarium solani at 3 uM after 48 hrs by microtiter assay; assay type: functional; how it was run: as §1
Fusarium solani [15] = assay: Antimicrobial activity against Fusarium solani at 3 uM after 72 hrs by microtiter assay; assay type: functional; how it was run: as §1
Fusarium oxysporum [16] = assay: Antimicrobial activity against Fusarium oxysporum at 30 uM after 48 hrs by microtiter assay; assay type: functional; how it was run: as §1
Fusarium oxysporum [17] = assay: Antimicrobial activity against Fusarium oxysporum at 30 uM after 72 hrs by microtiter assay; assay type: functional; how it was run: as §1
Fusarium solani [18] = assay: Antimicrobial activity against Fusarium solani at 30 uM after 48 hrs by microtiter assay; assay type: functional; how it was run: as §1
Fusarium solani [19] = assay: Antimicrobial activity against Fusarium solani at 30 uM after 72 hrs by microtiter assay; assay type: functional; how it was run: as §1
Fusarium proliferatum [20] = assay: Antimicrobial activity against Fusarium proliferatum at 30 uM after 48 hrs by microtiter assay; assay type: functional; how it was run: as §1
Fusarium proliferatum [21] = assay: Antimicrobial activity against Fusarium proliferatum at 30 uM after 72 hrs by microtiter assay; assay type: functional; how it was run: as §1
Fusarium proliferatum [22] = assay: Fungicidal activity against Fusarium proliferatum at 30 uM after 72 hrs by microtiter plate assay; assay type: functional, organism-based
How it was run: (§2)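 After 72 h of microtiter broth exposure at 30 µM, 20 µL from each well was plated onto compound-free potato dextrose agar and incubated 3 days at 28 °C. No regrowth was scored fungicidal; regrowth was scored fungistatic.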

Fusarium solani [23] = assay: Fungicidal activity against Fusarium solani at 30 uM after 72 hrs by microtiter assay; assay type: functional, organism-based; how it was run: as §2
Fusarium oxysporum [24] = assay: Fungistatic activity against Fusarium oxysporum at 30 uM after 72 hrs by microtiter plate assay; assay type: functional, organism-based
How it was run: (§3)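 Conidia come from 7-day potato dextrose agar cultures, filtered and set photometrically (625 nm) to 3 × 10^5 conidia/mL. They are exposed to compound at 30 µM in 96-well microdilution broth at 24 ± 1 °C under a 12 h photoperiod. After 72 h, 20 µL per well is subcultured on drug-free potato dextrose agar at 28 °C for 3 days. No regrowth is scored fungicidal; regrowth is scored fungistatic.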

Escherichia coli = assay: Antimicrobial activity against Escherichia coli; assay type: functional, organism-based
Staphylococcus aureus = assay: Antimicrobial activity against methicillin-resistant Staphylococcus aureus; assay type: functional, organism-based
Fusarium oxysporum [25] = assay: Fungicidal activity against Fusarium oxysporum at 30 uM after 72 hrs by microtiter plate assay; assay type: functional, organism-based; how it was run: as §2
Fusarium proliferatum [26] = assay: Fungistatic activity against Fusarium proliferatum at 30 uM after 72 hrs by microtiter plate assay; assay type: functional, organism-based; how it was run: as §3
Fusarium solani [27] = assay: Fungistatic activity against Fusarium solani at 30 uM after 72 hrs by microtiter plate assay; assay type: functional, organism-based; how it was run: as §3

Row | Structure (SMILES) | inhibition at 0.3 µM (Fusarium proliferatum [1]) [%] | inhibition at 3 µM (Fusarium proliferatum [2]) [%] | inhibition at 3 µM (Fusarium proliferatum [3]) [%] | IC50 (Aspergillus fumigatus) [µM] | IC50 (Cryptococcus neoformans) [µM] | inhibition at 0.3 µM (Fusarium proliferatum [4]) [%] | IC50 (Candida albicans) [µM] | inhibition at 0.3 µM (Fusarium oxysporum [8]) [%] | inhibition at 0.3 µM (Fusarium oxysporum [9]) [%] | inhibition at 0.3 µM (Fusarium solani [10]) [%] | inhibition at 0.3 µM (Fusarium solani [11]) [%] | inhibition at 3 µM (Fusarium oxysporum [12]) [%] | inhibition at 3 µM (Fusarium oxysporum [13]) [%] | inhibition at 3 µM (Fusarium solani [14]) [%] | inhibition at 3 µM (Fusarium solani [15]) [%] | inhibition at 30 µM (Fusarium oxysporum [16]) [%] | inhibition at 30 µM (Fusarium oxysporum [17]) [%] | inhibition at 30 µM (Fusarium solani [18]) [%] | inhibition at 30 µM (Fusarium solani [19]) [%] | inhibition at 30 µM (Fusarium proliferatum [20]) [%] | also measured
1 | C/C=C1\NC(=O)[C@H](Cc2ccccc2)NC(=O)[C@@H](C(C)C)NC(=O)[C@@H]([C@@H](C)CC)NC(=O)[C@H](NC(=O)[C@H](NC(=O)[C@H](CCCN)NC(=O)[C@H]2CCCN2C(=O)[C@@H](NC(=O)[C@H](NC(=O)[C@H](NC(=O)[C@@H](NC(=O)CCCC(C)C)C(C)C)[C@H](C)OC(C)=O)C(C)C)C(C)C)[C@@H](C)CC)[C@@H](C)OC(=O)[C@H](C(C)C)NC1=O | 0.3 | 0 | 0.3 | 3.38 | 1.89 | 0 | 3.28 | 0 | 0 | 0 | 0 | 0 | 0 | 0 | 0 | 78.5 | 74.4 | 80.9 | 96.7 | 70.8 | MFC (Aspergillus fumigatus): 10 µM (≈ 15.2 µg/mL); MIC (Aspergillus fumigatus): 10 µM (≈ 15.2 µg/mL); MFC (Cryptococcus neoformans): 5 µM (≈ 7.6 µg/mL); MIC (Cryptococcus neoformans): 5 µM (≈ 7.6 µg/mL); MFC (Candida albicans): 20 µM (≈ 30.4 µg/mL); MIC (Candida albicans): 10 µM (≈ 15.2 µg/mL); IC50 [5]: 14.3 µM; MBC [5]: > 20 µM; MIC [5]: > 20 µM; inhibition at 16 µg/mL [6]: 94%; MIC [7]: 15.4 µg/mL (≈ 10.1 µM); inhibition at 30 µM (Fusarium proliferatum [21]): 34.7%; Activity (Fusarium proliferatum [22]): Active; Activity (Fusarium solani [23]): Active; Activity (Fusarium oxysporum [24]): Active
2 | CC(C)CCC[C@H]1CC(=O)N[C@H](Cc2c[nH]c3ccccc23)C(=O)N2CCC[C@H]2C(=O)N[C@@H](CCCNC(=N)N)C(=O)O1 [KAHALALIDE D] |  |  |  | > 33.6 | > 33.6 |  | > 33.6 |  |  |  |  |  |  |  |  |  |  |  |  |  | Activity (Escherichia coli): inactive; Activity (Staphylococcus aureus): inactive; IC50 [5]: > 33.6 µM; inhibition at 16 µg/mL [6]: 49%
3 | C[C@@H]1[C@H](O)[C@@H](C)/C=C/C=C/C=C/C=C/C=C/C=C/C=C/[C@H](O[C@@H]2O[C@H](C)[C@@H](O)[C@H](N)[C@@H]2O)C[C@@H]2O[C@](O)(C[C@@H](O)C[C@@H](O)[C@H](O)CC[C@@H](O)C[C@@H](O)CC(=O)O[C@H]1C)C[C@H](O)[C@H]2C(=O)O [AMPHOTERICIN B] | 0 | 7.9 | 0 | 1.32 | 0.79 | 0 | 0.25 | 0 | 0 | 0 | 0.1 | 12.5 | 0 | 18.1 | 0 | 99.7 | 87.1 | 100 | 98.1 | 99.8 | MFC (Aspergillus fumigatus): 2.5 µM (≈ 2.31 µg/mL); MIC (Aspergillus fumigatus): 2.5 µM (≈ 2.31 µg/mL); MFC (Cryptococcus neoformans): 0.06 µM (≈ 0.0554 µg/mL); MIC (Cryptococcus neoformans): 0.016 µM (≈ 0.0148 µg/mL); MFC (Candida albicans): 1.25 µM (≈ 1.16 µg/mL); MIC (Candida albicans): 0.625 µM (≈ 0.578 µg/mL); inhibition at 30 µM (Fusarium proliferatum [21]): 79%; Activity (Fusarium proliferatum [22]): Active; Activity (Fusarium solani [23]): Active; Activity (Fusarium oxysporum [25]): Active
4 | O=C1C2CC=CCC2C(=O)N1SC(Cl)(Cl)Cl (stereo not drawn) [CAPTAN] | 3 | 12 | 0 |  |  | 6 |  | 0.2 | 0 | 0 | 0 | 7.6 | 0 | 5.1 | 0 | 99.5 | 98.1 | 90.7 | 47.9 | 100 | inhibition at 30 µM (Fusarium proliferatum [21]): 100%; Activity (Fusarium proliferatum [26]): Active; Activity (Fusarium solani [27]): Active; Activity (Fusarium oxysporum [24]): Active
